# Bioassay records from PubChem.
# M1 antagonist: M1 muscarinic receptor (rat) antagonism. P08482. CHO-M1 cells, Fluo-4 calcium, ACh EC80 antagonist mode; active compounds read low. B-score at 10 µM. 3.4% of 64,000 active;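 active = calcium fluorescence response, raw or row-and-column corrected B-score, differing from the plate sample mean either way at a set confidence level, mostly lower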
# DUSP1 inh: blocks human MKP-1 phosphatase activity. P28562. recombinant MKP-1, OMFP hydrolysis fluorescence. inhibition, %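 (compounds tested at a single concentration somewhere between 10 and 100 µM)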. 0.15% of 65,000 active. AID 374;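 active = inhibition above about 50%, limit read from the data; inconclusive = inhibition over screen mean plus 3 SD, below that limit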
# Target sequence (P28562 whole entry, looked up): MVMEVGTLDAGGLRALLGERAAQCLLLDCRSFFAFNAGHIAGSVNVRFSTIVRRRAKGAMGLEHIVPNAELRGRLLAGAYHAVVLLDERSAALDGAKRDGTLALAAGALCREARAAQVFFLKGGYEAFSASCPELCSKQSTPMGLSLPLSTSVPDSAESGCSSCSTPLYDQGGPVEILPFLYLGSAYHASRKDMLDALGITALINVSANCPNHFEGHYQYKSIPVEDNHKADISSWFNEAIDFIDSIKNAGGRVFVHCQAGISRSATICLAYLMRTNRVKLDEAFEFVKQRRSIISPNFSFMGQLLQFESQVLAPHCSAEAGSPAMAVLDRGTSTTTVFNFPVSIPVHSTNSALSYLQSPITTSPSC
# Cdc25B inh: human M-phase inducer phosphatase 2 inhibition | P30305 | 0.1% of 65,000 active | recombinant Cdc25B, OMFP fluorescence Ex485/Em525 | inhibition, %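 (compounds tested at 10 µM final in the well)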; in the data active = inhibition above about 50%
# M1 ag: activates the M1 muscarinic receptor. CHO-M1 cells, Fluo-4 calcium fluorescence, agonist mode; active compounds read high. B-score at 10 µM. 3% of 64,000 active. AID 626;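 active = fluorescence rise, raw or as B-score row- and column-corrected plate score, outside the 99.7% band of its plate's samples, either direction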
# HEK293 NFkB inh: lowers PMA/ionomycin-induced NF-kB signal in HEK293 cells; 0.21% of 62,000 active; AID 465; inhibition, % at 3 µM; HEK-293 NF-kB luciferase reporter, luminescence;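 active = inhibition above the mean of all tested compounds plus 3 SD, cut at about 40% in these data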
#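 System: NF-kB luciferase reporter HEK-293 cells | Replication: Single test | Control set: DMSO vs reference inhibitor | Evaluation: % inhibition | Schedule: 1 h pretreatment, 16 h stimulation, 37 °C | Probe or stimulus: PMA with ionomycin | Compound dosing: One dose, 3 µM | Detection: Luciferase luminescence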
# Her2 expr inh: lowers expression of human Her2 kinase; P04626; SKBR-3 HER2 protein level, AlphaScreen, 18-24 h; active compounds read low; HER2 level % of control, % at 10 µM; 0.69% of 65,000 active; AID 645;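 active = HER2 level under 5% of the carrier-only control; inconclusive = no clear call, values can overlap the other calls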;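 note: lower value means stronger loss of Her2 protein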
# M1 ag confirm: confirmation of rat M1 muscarinic receptor agonists; fluorescence change (max-min) at 10 µM; 19% of 1,700 active; CHO-M1 cells, Fluo-4 calcium fluorescence, agonist mode; actives lie on both sides; shares compounds with M1 ag;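 active = fluorescence change differs from the solvent-only DMSO control mean at a set confidence level in both duplicate runs; inconclusive = differs from solvent-only control mean in just one of two runs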;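 note: an EC20 dose of acetylcholine follows compound addition during the same imaging run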
# M4 ag counter: counter-screen for M1 agonists: activity at rat M4 receptor; shares compounds with M1 ag; CHO M4/Gqi5 cells, Fluo-4 calcium fluorescence, agonist mode; actives lie on both sides; fluorescence change (max-min) at 10 µM; 9% of 1,700 active; AID 1741;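 active = fluorescence change differing from the plate's solvent-only control wells at 99.7% confidence in both duplicates, whether higher or lower; inconclusive = differs from solvent controls in only one of two duplicates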
# A number is an active result; i = inactive; ? = inconclusive; nt = no result given. A selection: hits, their analogues and other compounds. The true share with any hit is near 6.8%.
SMILES,M1 antagonist,DUSP1 inh,Cdc25B inh,M1 ag,HEK293 NFkB inh,Her2 expr inh,M1 ag confirm,M4 ag counter
CCOc1ccccc1NC(=O)c1ccccc1-c1nc(-c2ccccc2OC)no1,i,i,i,i,i,i,nt,nt
CCN=C1SC(CC(=O)Nc2ccc(C(F)(F)F)cc2)C(=O)N1CC (configuration not stated),-2.9,i,i,12,i,i,?,i
CCOC(=O)N1CCN(C(=O)c2ccc3nc(SCc4ccc(F)cc4)n(C)c3c2)CC1,-2.78,i,i,4.02,i,i,?,i
CCCC1C2CN(C(C)=O)CC=C2C(C#N)=C(N)C1(C#N)C#N (configuration not stated),i,i,i,i,i,i,nt,nt
O=C1c2ccccc2C(=O)N1CCCOc1ccccc1,i,i,i,i,i,i,nt,nt
COc1[nH]c(/N=C/c2ccccc2)c(C#N)c1C#N,i,i,i,10.4,i,i,?,i
O=C(Nc1ncnc2sc3c(c12)CCCCC3)c1ccco1,-10.2,i,i,37.2,i,i,i,i
O=C(Nc1ccc(S(=O)(=O)N2CCc3ccccc3C2)cc1)C1CCCO1 (configuration not stated),i,i,i,i,i,i,nt,nt
Cc1nc2ccccc2n2c(O)c(CC(=O)O)cc12,i,i,i,269,i,i,1125,1088
CC1=C(C(=O)NC2CCC(C)CC2)C2(CCC(C)CC2)OC1=O (configuration not stated),i,i,i,i,i,i,nt,nt
CCOC(=O)Cc1c(C)c2ccc(N(CC)CC)cc2oc1=O,i,i,i,i,i,i,nt,nt
CCN(CC)CCCN1C(=O)C(=O)/C(=C(/O)c2ccc(OC)c(Cl)c2)C1c1ccco1 (configuration not stated),i,i,i,i,i,i,nt,nt
Cc1nn(-c2ccccc2)c(N2CCCC2)c1/C=N/n1cnc2scc(-c3ccccc3)c2c1=O,-2.4,i,i,9.1,i,i,i,i
O=C(Nc1cccnc1)C1CC(c2ccc(Cl)c(Cl)c2)=NO1 (configuration not stated),i,i,i,-2.6,i,i,i,i
COc1ccc(-c2cc(C(=O)N3CCOCC3)c3cc(C)ccc3n2)cc1,i,i,i,4.07,i,i,i,i
O=C(NC1CCCCCC1)C1CCN(S(=O)(=O)c2ccccc2)CC1,i,i,i,6.55,i,i,?,?
CC(C)Cc1cc(C(=O)NCCCN2CCOCC2)no1,i,i,i,i,i,i,nt,nt
O=C(CSc1ccc(Cl)cc1)OCc1nnc(-c2ccccc2)o1,i,i,i,i,i,i,nt,nt
CCCCCn1c(=NC(C)=O)c(C#N)cc2c(=O)n3ccccc3nc21,i,i,i,i,i,i,nt,nt
Cc1ccc(N2CCN(CCc3nc4cc(NC(=O)c5ccco5)ccc4n3C)CC2)cc1,nt,i,i,nt,i,i,nt,nt
CCC1CCCCN1S(=O)(=O)c1ccc(S(=O)(=O)N(Cc2cccs2)C2CC2)cc1 (configuration not stated),-1.9,i,i,9.7,i,i,-31.3,-71.9
COc1cc2c(cc1OC)C(COc1ccc(F)cc1)N(C(=O)c1ccco1)CC2 (configuration not stated),i,i,i,7.9,i,i,i,i
Cc1cc(C(=O)NCCCN2CCN(C3CCCCC3)CC2)n(-c2ccccc2)n1,i,i,i,31.7,i,i,i,?
CC1Cc2nc(SCC(=O)OCc3ccccc3)n(C)c(=O)c2S1 (configuration not stated),i,i,i,i,i,i,nt,nt
O=C(C1CC1)N1CCc2cc(S(=O)(=O)N3CCOCC3)ccc21,i,i,i,i,i,i,nt,nt
SMILES,M1 antagonist,DUSP1 inh,Cdc25B inh,M1 ag,HEK293 NFkB inh,Her2 expr inh,M1 ag confirm,M4 ag counter
CN(C)/C=c1\sc2c(C#N)cc(C(=O)c3ccc(Br)cc3)n2c1=O,i,i,i,75,i,i,278,714
O=C(Cc1cccs1)N1CCN(c2nc(-c3ccc(Cl)cc3)cs2)CC1,i,i,i,3.46,i,i,-28.5,i
Cc1cc(N2CCN(C(=O)OC(C)(C)C)CC2)n2ncnc2n1,i,i,i,i,i,i,nt,nt
Cc1cc(NC(=O)c2cc(C3CC3)on2)no1,i,i,i,i,i,i,nt,nt
Cc1ccc2nc(-c3ccccn3)cc(C(=O)N3CCN(c4ncccn4)CC3)c2c1,i,i,i,3.57,i,i,i,i
CC(C)(C)OC(=O)N1CC=C2C(C#N)=C(N)C(C#N)(C#N)C(c3cccs3)C2C1 (configuration not stated),i,i,i,4.68,i,i,i,?
Cc1ccc(C(=O)C2CCN(CC(=O)Nc3ccc(N(C)C)cc3)CC2)cc1,i,i,i,i,i,i,nt,nt
COC(=O)c1ccc(-c2ccco2)n1Cc1nc(-c2ccc(OC)c(OC)c2)oc1C,i,i,i,1.85,i,i,i,i
OC(CN1CCOCC1)CN(c1ccccc1)c1ccccc1 (configuration not stated),i,i,i,i,i,i,nt,nt
CC(Nc1ncnc2nc[nH]c12)c1ccccc1 (configuration not stated),i,i,65.8,2.79,i,i,i,i
Cc1cc(N2CCN(C(c3ccccc3)c3ccccc3)CC2)n2ncnc2n1,i,i,i,i,i,i,nt,nt
Nc1nc2n(n1)C(c1c(F)cccc1Cl)CC(c1ccc(F)cc1)N2 (configuration not stated),i,i,i,i,i,i,nt,nt
COC(=O)c1c(=O)n(O)c2ccc(OC)cc2[n+]1[O-],i,i,i,19.3,i,i,117,95.6
CCc1cc2c(CN3CCN(CC)CC3)cc(=O)oc2cc1O,i,i,i,i,i,i,nt,nt
COc1cccc(C(c2nnnn2CCc2ccccc2)N2CCN(c3ccccc3)CC2)c1OC (configuration not stated),i,i,i,i,i,i,nt,nt
CCCn1c(=S)[nH]c2cc(C(=O)N3CCCC(C(=O)OCC)C3)ccc2c1=O (configuration not stated),i,i,i,3.3,i,i,i,?
CCOC(=O)Cc1csc(NC(=O)COc2ccc(N(C)S(=O)(=O)c3cccs3)cc2)n1,i,i,i,6.24,i,i,?,i
CCN=C1SC(CC(=O)Nc2ccc(N3CCOCC3)cc2)C(=O)N1CC (configuration not stated),i,i,i,2.8,i,i,?,i
COc1ccc(-c2noc(Cc3cccs3)n2)cc1,i,i,i,5.26,i,i,i,?
